Results from ChEMBL document CHEMBL4038331 (J Med Chem, 2017).
pIC50: −log10 of the molar value. Calls of active or inactive are those of the source. The rule behind the calls is not given here.

Key:
[1] = system: Liver; assay: Induction of basal oxygen consumption under nonphosphorylative conditions in rat liver mitochondria after 5 mins in presence of succinate; format: functional
Summary of the method: (§1)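 Glutamate/malate (10/5 mM) or succinate (5 mM) was the substrate, with compound 2.5–10 μM for 5 min (state 2). ADP was added (125 nmol glutamate/malate; 75 nmol succinate), then oligomycin 2 μg/mL, then FCCP 1 μM. RCR and ADP/O were calculated. Seven experiments.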

[2] = system: Liver; assay: Decrease in oxidative phosphorylation efficiency in rat liver mitochondria assessed as reduction in coupling between ATP systhesis and oxygen consumption after 5 mins in presence of glutamate/malate; format: functional; summary of the method: as §1
[3] = system: Liver; assay: Antioxidant activity in rat liver mitochondria assessed as inhibition of ADP/FeSO4-induced lipid peroxidation at 5 uM preincubated for 5 mins followed by ADP/FeSO4 addition; format: functional
Summary of the method: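 Rat liver mitochondria (2 mg) in 100 mM KCl, 10 mM Tris-HCl pH 7.6, with glutamate/malate (5/2.5 mM) at 37 °C. After 5 min with compound (5 μM), peroxidation was started with ADP/0.1 mM FeSO4. The lag phase of O2 consumption was measured by Clark electrode and expressed as % of control. Six experiments.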

[4] = system: Liver; assay: Induction of ADP-stimulated respiration in rat liver mitochondria after 5 mins in presence of succinate; format: functional; summary of the method: as §1
[5] = system: Liver; assay: Induction of ADP-stimulated respiration in rat liver mitochondria after 5 mins in presence of glutamate/malate; format: functional; summary of the method: as §1
[6] = Antioxidant activity assessed as DPPH radical scavenging activity measured every minute for 45 mins; format: functional
Summary of the method: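 DPPH• ethanolic solution diluted to absorbance 0.72 ± 0.02 at 515 nm. Ethanolic test solutions (50–500 μM) were added in triplicate and read at 515 nm. Inhibition was taken against an ethanol blank (100% radical), and IC50 was read from dose–response curves.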

[7] = Antioxidant activity assessed as ABTS radical scavenging activity measured each minute for 15 mins by spectrophotometric analysis; format: functional
Summary of the method: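 ABTS•+ generated from 7 mM ABTS plus potassium persulfate, held 16 h dark at room temperature, then diluted in ethanol to absorbance 0.72 ± 0.02. Ethanolic test solutions (10–500 μM) were added to radical solution in triplicate. Inhibition was taken against an ethanol blank (100% radical), and IC50 was read from dose–response curves.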

[8] = species: Rattus norvegicus; assay: Inhibition of mPTP in energized rat liver mitochondria at 2.5 to 10 uM after 5 mins in presence of succinate by spectrophotometric analysis
[9] = system: Liver; assay: Inhibition of ADP-induced membrane depolarization in succinate energized rat liver mitochondria at 5 uM preincubated for 5 mins followed by ADP addition measured by safranine-based spectrofluorometric analysis; format: functional, tissue-based
Summary of the method: (§2)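 Safranine (5 μM) fluorescence (ex 495/em 586 nm) at 25 °C. Rat liver mitochondria (0.5 mg/2 mL) were in 200 mM sucrose, 1 mM KH2PO4, 10 mM Tris pH 7.4, 10 μM EGTA with glutamate/malate or succinate, after 5 min with 2.5–10 μM. ADP 25 nmol depolarised, then FCCP 1 μM was added. A valinomycin calibration in K+-free medium was used, five experiments.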

[10] = system: HepG2; assay: Cytotoxicity against human HepG2 cells assessed as mitochondrial depolarization at 2.5 uM after 48 hrs TMRM-staining based epifluorescence microscopic analysis; format: cell-based; details: hepg2, 48 h
Summary of the method: (§3)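 HepG2 cells on coverslips (8 × 10^4 cells/2 mL) were treated 48 h. In the last 30 min, cells were stained with TMRM (100 nM) and Hoechst 33342 (1 μg/mL) in HBSS pH 7.4 at 37 °C in the dark. Live cells were imaged by fluorescence microscopy, four random fields per well, three experiments.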

[11] = system: HepG2; assay: Cytotoxicity against human HepG2 cells assessed as chromatin condensation at 2.5 uM after 48 hrs Hoechst 33342-staining based epifluorescence microscopic analysis; format: cell-based; details: hepg2, 48 h; summary of the method: as §3
[12] = Induction of mPTP in energized rat liver mitochondria at 2.5 to 10 uM after 5 mins in presence of succinate by spectrophotometric analysis
[13] = system: Liver; assay: Induction of basal oxygen consumption under nonphosphorylative conditions in rat liver mitochondria after 5 mins in presence of glutamate/malate; format: functional; summary of the method: as §1
[14] = system: Liver; assay: Ratio of drug level in rat liver intra-mitochondria to extra-mitochondria at 1 uM in presence of succinate/valinomycin by TPP+-based electrode assay; format: ADME, tissue-based
Summary of the method: (§4)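 TPP+-selective electrode with rat liver mitochondria (0.5 mg/mL) in 120 mM KCl, 10 mM HEPES pH 7.2, 1 mM EGTA at 37 °C with rotenone 1.5 μM. Five 1 μM additions calibrated the electrode, then succinate 10 mM was added, then valinomycin 0.2 μg/mL. The accumulation ratio assumed a matrix volume of ~0.5 μL/mg with a binding correction.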

[15] = Redox potential of compound in Ag/AgCl-NaCl containing phosphate buffer at 0.1 mM at pH 7.4 by cyclic voltammetric analysis
Summary of the method: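 Voltammetry used a glassy carbon working electrode, Pt counter and Ag/AgCl reference. Compound was at 0.1 mM final (10 mM ethanolic stock) in pH 7.4 potassium phosphate electrolyte.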

[16] = system: HepG2; assay: Antioxidant activity in human HepG2 cells assessed as intracellular GSH content per ug of protein at 2.5 uM after 48 hrs by HPLC analysis (reference value: 17.81 nmol); format: functional
[17] = system: Liver; assay: Increase in oligomycin-inhibited respiration in rat liver mitochondria after 5 mins in presence of succinate; format: functional; summary of the method: as §1
[18] = system: Liver; assay: Decrease in oxidative phosphorylation efficiency in rat liver mitochondria assessed as reduction in coupling between ATP systhesis and oxygen consumption after 5 mins in presence of succinate; format: functional; summary of the method: as §1
[19] = system: Liver; assay: Induction of basal respiration in rat liver mitochondria measured 5 mins after ADP phosphorylation in presence of glutamate/malate; format: functional; summary of the method: as §1
[20] = system: Liver; assay: Drug uptake in rat liver extra-mitochondria at 1 uM in presence of succinate/valinomycin by TPP+-based electrode assay; format: ADME, tissue-based; summary of the method: as §4
[21] = system: HepG2; assay: Antioxidant activity in human HepG2 cells assessed as reduction in FeSO4-induced cell toxicity at 2.5 uM preincubated for 1 hr followed by FeSO4 addition for 48 hrs by SRB assay; format: functional, cell-based
Summary of the method: (§5)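 HepG2 cells, grown in high-glucose DMEM with 10% FBS at 37 °C and 5% CO2, seeded at 2 × 10^4 cells/500 μL. Cells were preincubated with compound, then given 250 μM FeSO4 or 250 μM H2O2. Cell mass was read by SRB (fixed, stained, OD 540 nm) as % of untreated control. Four independent experiments.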

[22] = system: Liver; assay: Increase in oligomycin-inhibited respiration in rat liver mitochondria after 5 mins in presence of glutamate/malate; format: functional; summary of the method: as §1
[23] = system: Liver; assay: Induction of membrane hyperpolarization in rat liver mitochondria assessed as change in repolarization potential at 2.5 uM; format: functional; summary of the method: as §2
[24] = system: Liver; assay: Drug uptake in rat liver intra-mitochondria at 1 uM in presence of succinate/valinomycin by TPP+-based electrode assay; format: ADME, tissue-based; summary of the method: as §4
[25] = system: HepG2; assay: Cytotoxicity against human HepG2 cells assessed as reduction in cell density at >2.5 uM after 48 hrs by SRB assay; format: cell-based; details: hepg2, 48 h
[26] = system: Liver; assay: Decrease in oxidative phosphorylation efficiency in rat liver mitochondria assessed as reduction in respiratory control ratio after 5 mins in presence of glutamate/malate; format: functional; summary of the method: as §1
[27] = system: HepG2; assay: Cytotoxicity against human HepG2 cells assessed as depletion of intracellular GSH content at 2.5 uM after 48 hrs by HPLC analysis; format: cell-based; details: hepg2, 48 h
Summary of the method: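 HepG2 cells (4 × 10^5 per 100 mm dish) were incubated 48 h, collected and stored at −80 °C in PBS. Reduced GSH was measured by reverse-phase HPLC with detection at 515 nm and expressed as nmol GSH/μg protein. Four experiments.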

[28] = system: Liver; assay: Induction of basal respiration in rat liver mitochondria measured 5 mins after ADP phosphorylation in presence of succinate; format: functional; summary of the method: as §1
[29] = Antioxidant activity assessed as GO radical scavenging activity measured for 30 mins in absence of light; format: functional
Summary of the method: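 Ethanolic GO• (5 mM stock) diluted to absorbance 1.00 ± 0.02 at 428 nm. Test solutions (5–75 μM in ethanol) were added in triplicate and read at 428 nm at room temperature. Inhibition was taken against an ethanol blank (100% radical).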

[30] = Lipophilicity of compound in Ag/AgCl-NaCl containing PET membrane assessed as tranfer potential at pH 7; format: physicochemical
Summary of the method: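 Transfer across a liquid–liquid interface on a microporous PET membrane, with 1,6-dichlorohexane organic phase containing BTPPATPBCl. A gelled 2 mM BTPPACl + 2 mM NaCl reference was used, with 10 mM Tris-HCl pH 7.0 aqueous electrolyte.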

[31] = system: HepG2; assay: Antioxidant activity in human HepG2 cells assessed as reduction in H2O2-induced cell toxicity at 2.5 uM preincubated for 1 hr followed by H2O2 addition for 48 hrs by SRB assay; format: functional, cell-based; summary of the method: as §5
[32] = Iron chelating activity in ammonium acetate buffer assessed as inhibition of [Fe(ferrozine)3]2+ formation at 100 uM at pH 6.7 measured after 10 mins by spectrophotometric analysis
Summary of the method: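 Ferrozine assay in ammonium acetate buffer pH 6.7. Compound (100 μM) plus ammonium iron(II) sulfate (20 μM) for 10 min, read at 562 nm. Ferrozine was added, incubated 10 min at 37 °C, and re-read at 562 nm. The first reading was subtracted, with a DMSO blank and EDTA = 100%. Three experiments.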

[33] = species: Rattus norvegicus; assay: Inhibition of mPTP in energized rat liver mitochondria at 10 uM after 5 mins in presence of succinate by spectrophotometric analysis
Summary of the method: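 Ca2+ (15–50 μM, titrated daily) added to trigger mPTP, with cyclosporin A as control. Swelling followed as light scattering at 540 nm with stirring at 37 °C. Reported as Δabsorbance; mean ± SEM, n=3.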

[34] = system: Liver; assay: Antioxidant activity in rat liver mitochondria assessed as inhibition of FeSO4/H2O2-induced lipid peroxidation at 5 uM preincubated for 5 mins followed by FeSO4/H2O2 addition for 15 mins by TBARS-based fluorescence assay; format: functional
Summary of the method: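 Rat liver mitochondria (2 mg protein/mL) in 100 mM KCl, 10 mM Tris-HCl pH 7.6 with glutamate/malate at 37 °C. After 5 min with compound (5 μM), 100 μM FeSO4/500 μM H2O2/5 mM ascorbate was added for 15 min. Butylated hydroxytoluene, perchloric acid and thiobarbituric acid were added, then heated 15 min at 100 °C. Read-out as % of control, three experiments.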

[35] = system: Liver; assay: Inhibition of ADP-induced membrane depolarization in succinate energized rat liver mitochondria at 10 uM preincubated for 5 mins followed by ADP addition measured by safranine-based spectrofluorometric analysis; format: functional, tissue-based; summary of the method: as §2

SMILES | Activity [1] | Activity [2] | inhibition [3] | Activity [4] | Activity [5] | pIC50 [6] | pIC50 [7] | inhibition [8] | Activity [12] | Activity [13] | Ratio [14] | Activity [15] | Activity [17] | Activity [18] | Activity [19] | Drug uptake [20] | Activity [22] | Activity [23] | Drug uptake [24] | Activity [26] | further results
CS(=O)(=O)[O-].O=C(/C=C/c1ccc(O)c(O)c1)NCCCCCCCCCC[P+](c1ccccc1)(c1ccccc1)c1ccccc1 | Dose-dependent effect | Dose-dependent effect | Active | Dose-dependent effect | Dose-dependent effect | 4.59 | 4.63 | Active | Non-Toxic | Dose-dependent effect | 2700 | 0.174 V | Dose-dependent effect | Dose-dependent effect | Dose-dependent effect | 1.9 µM | Dose-dependent effect | 10 mV | 4.7 mM | Dose-dependent effect | inhibition [9]: Active; Activity [10]: Non-Toxic; Activity [11]: Non-Toxic; Activity [16]: 20.85 nmol; inhibition [21]: Active; Activity [25]: Toxic; Activity [27]: Non-Toxic; Activity [28]: Dose-dependent effect; pIC50 [29]: 5.57; Activity [30]: 0.291 V; inhibition [31]: Active
COC1=C(OC)C(=O)C(CCCCCCCCCC[P+](c2ccccc2)(c2ccccc2)c2ccccc2)=C(C)C1=O.CS(=O)(=O)[O-] [MITOQUINONE MESYLATE] | – | – | – | – | – | – | – | – | Non-Toxic | – | – | – | – | – | – | – | – | – | – | – | inhibition [32]: inactive; inhibition [33]: inactive
CS(=O)(=O)[O-].O=C(/C=C/c1cc(O)c(O)c(O)c1)NCCCCCCCCCC[P+](c1ccccc1)(c1ccccc1)c1ccccc1 | Dose-dependent effect | Dose-dependent effect | Active | Dose-dependent effect | Dose-dependent effect | 4.86 | 5.12 | Active | Non-Toxic | Dose-dependent effect | 3500 | 0.057 V | Dose-dependent effect | Dose-dependent effect | Dose-dependent effect | 1.4 µM | Dose-dependent effect | 25 mV | 5 mM | Dose-dependent effect | inhibition [34]: Active; Activity [28]: Dose-dependent effect; pIC50 [29]: 5.60; Activity [30]: 0.377 V; inhibition [35]: Active
